Laboratory results published in ChEMBL document CHEMBL2346503, “Synthesis and evaluation of novel (18)F-labeled spirocyclic piperidine derivatives as σ1 receptor ligands for positron emission tomography imaging” (J Med Chem, 2013).

What was measured:
[1] = system: Bone; assay: Biodistribution in ICR mouse bone at 370 kBq, iv after 120 mins by gamma-counting analysis; format: ADME, organism-based, Bone element; details: in vivo, 2 h
Method in brief: (§1)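 Male ICR mice (n = 5 per group) got 370 kBq tracer in 0.1 mL saline by iv injection. They were decapitated at 2, 30, 60 or 120 min, and organs were weighed and γ-counted. %ID/g was found against diluted aliquots of the injected dose, decay-corrected, and given as mean ± SD.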

[2] = system: Muscle tissue; assay: Biodistribution in ICR mouse muscle at 370 kBq, iv after 120 mins by gamma-counting analysis; format: ADME, organism-based; details: in vivo, 2 h
Method in brief: (§2)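 Male ICR mice, n = 5 per time point, given the radiotracer in saline (370 kBq, 0.1 mL) by intravenous injection. Killed by decapitation at 2, 30, 60 or 120 min. Organs were excised, weighed and gamma-counted with decay correction. Uptake is expressed as % injected dose per gram of wet tissue against diluted standards of the injected material; stomach and intestine are expressed as % injected dose per organ. Mean ± SD.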

[3] = system: Stomach; assay: Biodistribution in ICR mouse stomach assessed per organ at 370 kBq, iv after 120 mins by gamma-counting analysis; format: ADME, organism-based; details: in vivo, 2 h; method in brief: as §2
[4] = system: Lung; assay: Biodistribution in ICR mouse lung at 370 kBq, iv after 120 mins by gamma-counting analysis; format: ADME, organism-based; details: in vivo, 2 h; method in brief: as §1
[5] = system: Spleen; assay: Biodistribution in ICR mouse spleen at 370 kBq, iv after 120 mins by gamma-counting analysis; format: ADME, organism-based; details: in vivo, 2 h; method in brief: as §2
[6] = system: Liver; assay: Biodistribution in ICR mouse liver at 370 kBq, iv after 120 mins by gamma-counting analysis; format: ADME, organism-based; details: in vivo, 2 h; method in brief: as §1
[7] = system: Blood; assay: Biodistribution in ICR mouse blood at 370 kBq, iv after 120 mins by gamma-counting analysis; format: ADME, organism-based; details: in vivo, 2 h; method in brief: as §1
[8] = Ratio of drug uptake from ICR mouse brain to blood after 60 mins; format: ADME, tissue-based; details: brain and blood
[9] = system: Muscle tissue; assay: Biodistribution in ICR mouse muscle at 370 kBq, iv after 60 mins by gamma-counting analysis; format: ADME, organism-based; details: in vivo, 1 h; method in brief: as §2
[10] = system: Intestine; assay: Biodistribution in ICR mouse intestine assessed per organ at 370 kBq, iv after 60 mins by gamma-counting analysis; format: ADME, organism-based; details: in vivo, 1 h
Method in brief: (§3)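 Male ICR mice (n = 5) got 370 kBq iv in 0.1 mL saline and were decapitated at 2, 30, 60 or 120 min. Whole intestine was γ-counted and expressed as percent injected dose per organ, decay-corrected, mean ± SD.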

[11] = system: Stomach; assay: Biodistribution in ICR mouse stomach assessed per organ at 370 kBq, iv after 60 mins by gamma-counting analysis; format: ADME, organism-based; details: in vivo, 1 h; method in brief: as §2
[12] = system: Kidney; assay: Biodistribution in ICR mouse kidney at 370 kBq, iv after 60 mins by gamma-counting analysis; format: ADME, organism-based; details: in vivo, 1 h; method in brief: as §1
[13] = system: Lung; assay: Biodistribution in ICR mouse lung at 370 kBq, iv after 60 mins by gamma-counting analysis; format: ADME, organism-based; details: in vivo, 1 h; method in brief: as §2
[14] = system: Spleen; assay: Biodistribution in ICR mouse spleen at 370 kBq, iv after 60 mins by gamma-counting analysis; format: ADME, organism-based; details: in vivo, 1 h; method in brief: as §2
[15] = system: Liver; assay: Biodistribution in ICR mouse liver at 370 kBq, iv after 60 mins by gamma-counting analysis; format: ADME, organism-based; details: in vivo, 1 h; method in brief: as §1
[16] = system: Brain; assay: Biodistribution in ICR mouse brain at 370 kBq, iv after 60 mins by gamma-counting analysis; format: ADME, organism-based; details: in vivo, 1 h; method in brief: as §1
[17] = system: Bone; assay: Biodistribution in ICR mouse bone at 370 kBq, iv after 30 mins by gamma-counting analysis; format: ADME, organism-based, Bone element; details: in vivo, 0.5 h; method in brief: as §1
[18] = Ratio of drug uptake from ICR mouse brain to blood after 30 mins; format: ADME, tissue-based; details: brain and blood
[19] = system: Muscle tissue; assay: Biodistribution in ICR mouse muscle at 370 kBq, iv after 30 mins by gamma-counting analysis; format: ADME, organism-based; details: in vivo, 0.5 h; method in brief: as §2
[20] = system: Kidney; assay: Biodistribution in ICR mouse kidney at 370 kBq, iv after 30 mins by gamma-counting analysis; format: ADME, organism-based; details: in vivo, 0.5 h; method in brief: as §1
[21] = system: Stomach; assay: Biodistribution in ICR mouse stomach assessed per organ at 370 kBq, iv after 30 mins by gamma-counting analysis; format: ADME, organism-based; details: in vivo, 0.5 h; method in brief: as §2
[22] = system: Lung; assay: Biodistribution in ICR mouse lung at 370 kBq, iv after 30 mins by gamma-counting analysis; format: ADME, organism-based; details: in vivo, 0.5 h; method in brief: as §1
[23] = system: Spleen; assay: Biodistribution in ICR mouse spleen at 370 kBq, iv after 30 mins by gamma-counting analysis; format: ADME, organism-based; details: in vivo, 0.5 h; method in brief: as §2
[24] = system: Heart; assay: Biodistribution in ICR mouse heart at 370 kBq, iv after 30 mins by gamma-counting analysis; format: ADME, organism-based; details: in vivo, 0.5 h; method in brief: as §1
[25] = system: Blood; assay: Biodistribution in ICR mouse blood at 370 kBq, iv after 30 mins by gamma-counting analysis; format: ADME, organism-based; details: in vivo, 0.5 h; method in brief: as §1
[26] = system: Muscle tissue; assay: Biodistribution in ICR mouse muscle at 370 kBq, iv after 2 mins by gamma-counting analysis; format: ADME, organism-based; details: in vivo; method in brief: as §2
[27] = system: Intestine; assay: Biodistribution in ICR mouse intestine assessed per organ at 370 kBq, iv after 2 mins by gamma-counting analysis; format: ADME, organism-based; details: in vivo; method in brief: as §3
[28] = system: Stomach; assay: Biodistribution in ICR mouse stomach assessed per organ at 370 kBq, iv after 2 mins by gamma-counting analysis; format: ADME, organism-based; details: in vivo; method in brief: as §2
[29] = system: Lung; assay: Biodistribution in ICR mouse lung at 370 kBq, iv after 2 mins by gamma-counting analysis; format: ADME, organism-based; details: in vivo; method in brief: as §1
[30] = system: Kidney; assay: Biodistribution in ICR mouse kidney at 370 kBq, iv after 2 mins by gamma-counting analysis; format: ADME, organism-based; details: in vivo; method in brief: as §1
[31] = system: Spleen; assay: Biodistribution in ICR mouse spleen at 370 kBq, iv after 2 mins by gamma-counting analysis; format: ADME, organism-based; details: in vivo; method in brief: as §2
[32] = Lipophilicity, log D of the compound at pH 7.4 by shake flask method; format: physicochemical; details: buffer
Method in brief: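 Shake flask: radiotracer (370 kBq) in 3 mL 1-octanol plus 3 mL 0.05 M sodium phosphate buffer pH 7.4, vortexed 3 min at room temperature, then centrifuged. Both phases were gamma-counted and log D = log(cpm/mL octanol ÷ cpm/mL buffer). The octanol layer was repartitioned until values were consistent. Triplicate, repeated three times.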

[33] = system: Muscle tissue; assay: Biodistribution in ICR mouse muscle at 370 kBq, iv after 60 mins by gamma-counting analysis in presence of haloperidol relative to control; format: ADME, organism-based; details: in vivo, 1 h
Method in brief: (§4)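 Male ICR mice, n = 5 per group, received saline (0.1 mL) or haloperidol (0.1 mL, 1.0 mg/kg) via tail vein 5 min before the radiotracer (370 kBq, 0.1 mL, iv). Killed by decapitation at 60 min. Tissues were excised, weighed and gamma-counted. Values are % ID/g (stomach as % ID/organ) and percent change versus saline controls, compared by two-tailed independent Student's t test, p ≤ 0.05.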

[34] = system: Stomach; assay: Biodistribution in ICR mouse stomach assessed per organ at 370 kBq, iv after 60 mins by gamma-counting analysis in presence of haloperidol relative to control; format: ADME, organism-based; details: in vivo, 1 h; method in brief: as §4
[35] = system: Spleen; assay: Biodistribution in ICR mouse spleen at 370 kBq, iv after 60 mins by gamma-counting analysis in presence of haloperidol relative to control; format: ADME, organism-based; details: in vivo, 1 h; method in brief: as §4
[36] = system: Liver; assay: Biodistribution in ICR mouse liver at 370 kBq, iv after 60 mins by gamma-counting analysis in presence of haloperidol relative to control; format: ADME, organism-based; details: in vivo, 1 h
Method in brief: (§5)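 Male ICR mice (n = 5) got saline or haloperidol (0.1 mL, 1.0 mg/kg) via tail vein 5 min before 370 kBq tracer iv. Tissues were taken 60 min later and γ-counted as %ID/g (intestine as %ID/organ). Control and blocked groups were compared by two-tailed independent Student's t test, p ≤ 0.05.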

[37] = system: Brain; assay: Biodistribution in ICR mouse brain at 370 kBq, iv after 60 mins by gamma-counting analysis in presence of haloperidol relative to control; format: ADME, organism-based; details: in vivo, 1 h; method in brief: as §5
[38] = Ratio of drug uptake from ICR mouse brain to blood after 120 mins; format: ADME, tissue-based; details: brain and blood

Row | Drug uptake [1] [% ID/g] | Drug uptake [2] [% ID/g] | Drug uptake [3] [%ID] | Drug uptake [4] [% ID/g] | Drug uptake [5] [% ID/g] | Drug uptake [6] [% ID/g] | Drug uptake [7] [% ID/g] | Kp at 1 h [8] | Drug uptake [9] [% ID/g] | Drug uptake [10] [%ID] | Drug uptake [11] [%ID] | Drug uptake [12] [% ID/g] | Drug uptake [13] [% ID/g] | Drug uptake [14] [% ID/g] | Drug uptake [15] [% ID/g] | Drug uptake [16] [% ID/g] | Drug uptake [17] [% ID/g] | Kp at 0.5 h [18] | Drug uptake [19] [% ID/g] | Drug uptake [20] [% ID/g] | SMILES | also measured
1 | 5.28 | 2.62 | 2.03 | 3.16 | 3.91 | 4.14 | 3.52 | 1.4 | 2.64 | 4.68 | 1.45 | 4.37 | 3.73 | 5.43 | 6.32 | 4.63 | 4.1 | 1.8 | 2.42 | 5.09 | [18F]CCOCCOCCOc1ccc(CN2CCC3(CC2)OCc2ccccc23)cc1 | Drug uptake [21]: 2 %ID; Drug uptake [22]: 4.46 % ID/g; Drug uptake [23]: 7.64 % ID/g; Drug uptake [24]: 2.95 % ID/g; Drug uptake [25]: 2.96 % ID/g; Drug uptake [26]: 3.22 % ID/g; Drug uptake [27]: 6.21 %ID; Drug uptake [28]: 2.19 %ID; Drug uptake [29]: 20.68 % ID/g; Drug uptake [30]: 16.45 % ID/g; Drug uptake [31]: 5.35 % ID/g; logD [32]: 1.9; Drug uptake [33]: 17%; Drug uptake [34]: 28%; Drug uptake [35]: -32%; Drug uptake [36]: -36%; Drug uptake [37]: -16%; Kp at 2 h [38]: 1.1
2 | 6.13 | 4.01 | 0.89 | 16.2 | 9.09 | 13.6 | 1.2 | 11.4 | 4.41 | 7.81 | 0.9 | 10.87 | 25.21 | 8.52 | 13.87 | 9.1 | 3.3 | 12.9 | 4.59 | 13.16 | [18F]CCOc1ccc(CN2CCC3(CC2)OCc2ccccc23)cc1 | Drug uptake [21]: 1.09 %ID; Drug uptake [22]: 25.89 % ID/g; Drug uptake [23]: 8.2 % ID/g; Drug uptake [24]: 14.39 % ID/g; Drug uptake [25]: 0.72 % ID/g; Drug uptake [26]: 5.45 % ID/g; Drug uptake [27]: 6.62 %ID; Drug uptake [28]: 1.45 %ID; Drug uptake [29]: 47.91 % ID/g; Drug uptake [30]: 18.76 % ID/g; Drug uptake [31]: 4.84 % ID/g; logD [32]: 2.41; Drug uptake [33]: -20%; Drug uptake [34]: 208%; Drug uptake [35]: 5%; Drug uptake [36]: -64%; Drug uptake [37]: -58%; Kp at 2 h [38]: 7.5
